Test results taken from ChEMBL document CHEMBL5608193, “Discovery of bivalent small molecule degraders of cyclin-dependent kinase 7 (CDK7)” (Eur J Med Chem, 2024).
Active and inactive are the calls of the source. No cut-off for these calls is given here.

Tests used:
[1] = molecular target: T1, von Hippel-Lindau disease tumor suppressor/Cyclin-dependent kinase 7 (Homo sapiens) (UniProt P50613+P40337); assay: PROTAC activity at CDK7/VHL in human Jurkat cells assessed as degradation of CDK7 at 1 uM measured after 16 hrs incubation by immunoblot analysis relative to control; type: cell-based
Outline: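 Jurkat cells given VHL-recruiting compounds at 0.1 or 1 μM for 16 h. RIPA lysis, BCA normalization, 4–20% SDS-PAGE, nitrocellulose transfer. CDK7 (1:1000) and β-actin probed overnight at 4 °C, IRDye secondaries, Odyssey detection. Quantified against control, mean ± SEM from three independent biological replicates.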

[2] = molecular target: T1, von Hippel-Lindau disease tumor suppressor/Cyclin-dependent kinase 7 (Homo sapiens); assay: PROTAC activity at CDK7/VHL in human Jurkat cells assessed as degradation of CDK7 at 0.1 uM by immunoblot analysis; type: cell-based; details: time 0.5-24 hrs, TDE = time-dependent effect
Outline: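 Jurkat time course at 0.1 μM, lysates taken at set time points from 0.5 up to 24 h. CDK7 immunoblotted after RIPA lysis, SDS-PAGE and near-infrared detection with β-actin loading control.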

[3] = molecular target: T1, von Hippel-Lindau disease tumor suppressor/Cyclin-dependent kinase 7 (Homo sapiens); assay: PROTAC activity at CDK7/VHL in human Jurkat cells assessed as degradation of CDK7 measured after 6 hrs incubation by immunoblot analysis; type: cell-based; details: dose 10-5000 nM
[4] = molecular target: T1, von Hippel-Lindau disease tumor suppressor/Cyclin-dependent kinase 7 (Homo sapiens); assay: PROTAC activity at CDK7/VHL in human OVCAR-3 cells assessed as degradation of CDK7 at 0.1 to 5 uM measured after 6 hrs incubation by immunoblot analysis; type: cell-based; details: dose 0.1-5 µM
[5] = molecular target: T1, von Hippel-Lindau disease tumor suppressor/Cyclin-dependent kinase 7 (Homo sapiens); assay: PROTAC activity at CDK7/VHL in human SU-DHL-5 cells assessed as degradation of CDK7 at 0.1 to 5 uM measured after 6 hrs incubation by immunoblot analysis; type: cell-based; details: dose 0.1-5 µM
[6] = molecular target: T1, von Hippel-Lindau disease tumor suppressor/Cyclin-dependent kinase 7 (Homo sapiens); assay: PROTAC activity at CDK7/VHL in human MOLT-4 cells assessed as degradation of CDK7 at 0.1 to 5 uM measured after 6 hrs incubation by immunoblot analysis; type: cell-based; details: dose 0.1-5 µM
[7] = molecular target: Cyclin-dependent kinase 7 (Homo sapiens) (UniProt P50613); assay: Induction of degradation of CDK7 in human […]-knockout Jurkat cells at 0.01 to 1 uM measured after 6 hrs incubation by immunoblot analysis; type: cell-based; details: dose 0.01-1 µM
Outline: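 Parental and VHL-knockout Jurkat cells treated with degrader for 6 h, then CDK7 western blot (RIPA lysis, 4–20% SDS-PAGE, β-actin control, infrared detection).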

[8] = molecular target: von Hippel-Lindau disease tumor suppressor/Cyclin-dependent kinase 1 (Homo sapiens) (UniProt P06493+P40337); assay: PROTAC activity at CDK1/VHL in human Jurkat cells assessed as degradation of CDK7 measured at 10 to 500 nM after 6 hrs incubation by Western blotting analysis; type: cell-based; details: dose 10-500 nM
[9] = molecular target: von Hippel-Lindau disease tumor suppressor/Cyclin-dependent kinase 2 (Homo sapiens) (UniProt P24941+P40337); assay: PROTAC activity at CDK2/VHL in human Jurkat cells assessed as degradation of CDK7 measured at 10 to 500 nM after 6 hrs incubation by Western blotting analysis; type: cell-based; details: dose 10-500 nM
[10] = molecular target: von Hippel-Lindau disease tumor suppressor/Cyclin-dependent kinase 4 (Homo sapiens) (UniProt P11802+P40337); assay: PROTAC activity at CDK4/VHL in human Jurkat cells assessed as degradation of CDK7 measured at 10 to 500 nM after 6 hrs incubation by Western blotting analysis; type: cell-based; details: dose 10-500 nM
[11] = molecular target: von Hippel-Lindau disease tumor suppressor/Cyclin-dependent kinase 6 (Homo sapiens) (UniProt Q00534+P40337); assay: PROTAC activity at CDK6/VHL in human Jurkat cells assessed as degradation of CDK7 measured at 10 to 500 nM after 6 hrs incubation by Western blotting analysis; type: cell-based; details: dose 10-500 nM
[12] = molecular target: von Hippel-Lindau disease tumor suppressor/Cyclin-dependent kinase 8 (Homo sapiens) (UniProt P49336+P40337); assay: PROTAC activity at CDK8/VHL in human Jurkat cells assessed as degradation of CDK7 measured at 10 to 500 nM after 6 hrs incubation by Western blotting analysis; type: cell-based; details: dose 10-500 nM
[13] = molecular target: von Hippel-Lindau disease tumor suppressor/Cyclin-dependent kinase 9 (Homo sapiens) (UniProt P50750+P40337); assay: PROTAC activity at CDK9/VHL in human Jurkat cells assessed as degradation of CDK7 measured at 10 to 500 nM after 6 hrs incubation by Western blotting analysis; type: cell-based; details: dose 10-500 nM
[14] = molecular target: T1, von Hippel-Lindau disease tumor suppressor/Cyclin-dependent kinase 7 (Homo sapiens); assay: PROTAC activity at CDK7/VHL in human Jurkat cells assessed as degradation of MAT1 measured at 0.1 to 5 uM after 6 hrs incubation by Western blotting analysis; type: cell-based; details: dose 0.1-5 µM
Outline: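 Jurkat and OVCAR3 cells treated 6 h across a concentration series. Blots probed for CDK7, MAT1 (1:1000) and Cyclin H (1:1000) overnight at 4 °C, with β-actin control and IRDye secondaries.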

[15] = molecular target: von Hippel-Lindau disease tumor suppressor/LON peptidase N-terminal domain and RING finger protein 2 (Homo sapiens) (UniProt P40337+Q1L5Z9); assay: PROTAC activity at LONRF2/VHL in human Jurkat cells assessed as degradation of LONRF2 measured at 0.1 to 5 uM after 6 hrs incubation by Western blotting analysis; type: cell-based; details: dose 0.1-5 µM
Jurkat = assay: Potency index, ratio of YKL-5-167 IC50 to test compound IC50 for antiproliferative activity against human Jurkat cells assessed as cell viability measured after 72 hrs by CellTiter-Glo assay; type: functional
[16] = Half life in male CD1 mouse at 3 mg/kg, IV measured upto 24 hrs by LC-MS/MS-39 analysis; type: ADME, organism-based; details: in vivo
Outline: (§1)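 Three male CD1 mice given a single 3 mg/kg intravenous dose. Plasma prepared on ice by centrifugation (2000 g, 5 min, 4 °C) within 15 min, held at about −70 °C. Acetonitrile precipitation, then LC-MS/MS quantitation. Mean ± SD, n=3.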

[17] = Cmax in male CD1 mouse at 3 mg/kg, IV measured upto 24 hrs by LC-MS/MS-39 analysis; type: ADME, organism-based; details: in vivo; outline: as §1
[18] = AUClast in male CD1 mouse at 3 mg/kg, IV measured upto 24 hrs by LC-MS/MS-39 analysis; type: ADME, organism-based; details: in vivo; outline: as §1
[19] = Observed clearance in male CD1 mouse at 3 mg/kg, IV measured upto 24 hrs by LC-MS/MS-39 analysis; type: ADME, organism-based; details: in vivo; outline: as §1
[20] = Half life in male CD1 mouse at 10 mg/kg, IP measured upto 24 hrs by LC-MS/MS-39 analysis; type: ADME, organism-based; details: in vivo
Outline: (§2)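 Male CD1 mice, n=3, one 10 mg/kg intraperitoneal dose. Blood sampled at 0, 0.25, 0.5, 1, 2, 4, 6, 8 and 24 h. Kept on wet ice and spun to plasma (2000 g, 5 min, 4 °C) within 15 min, stored at about −70 °C. Protein precipitation with acetonitrile, then LC-MS/MS. Values are mean ± SD of three mice.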

[21] = AUClast in male CD1 mouse at 10 mg/kg, IP measured upto 24 hrs by LC-MS/MS-39 analysis; type: ADME, organism-based; details: in vivo; outline: as §2
[22] = Observed clearance in male CD1 mouse at 10 mg/kg, IP measured upto 24 hrs by LC-MS/MS-39 analysis; type: ADME, organism-based; details: in vivo; outline: as §2

T1 sequence (P40337 whole entry, looked up): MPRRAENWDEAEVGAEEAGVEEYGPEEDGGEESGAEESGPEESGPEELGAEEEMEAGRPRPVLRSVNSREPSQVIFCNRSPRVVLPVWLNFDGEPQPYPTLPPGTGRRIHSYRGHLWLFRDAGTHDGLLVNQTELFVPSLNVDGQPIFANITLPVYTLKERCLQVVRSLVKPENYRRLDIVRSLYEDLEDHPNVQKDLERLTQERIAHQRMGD
T1 sequence (P50613 whole entry, looked up): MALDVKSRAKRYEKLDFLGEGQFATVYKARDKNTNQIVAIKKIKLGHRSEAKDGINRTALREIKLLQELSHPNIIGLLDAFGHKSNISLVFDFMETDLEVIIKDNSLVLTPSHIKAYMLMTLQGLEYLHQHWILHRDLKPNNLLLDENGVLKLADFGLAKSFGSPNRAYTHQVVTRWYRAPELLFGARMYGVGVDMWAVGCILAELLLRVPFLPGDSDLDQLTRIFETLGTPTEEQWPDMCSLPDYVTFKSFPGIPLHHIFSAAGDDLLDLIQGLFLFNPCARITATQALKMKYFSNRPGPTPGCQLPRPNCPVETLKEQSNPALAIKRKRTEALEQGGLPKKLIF
Sequence of von Hippel-Lindau disease tumor suppressor/Cyclin-dependent kinase 1 (Homo sapiens) (P06493 whole entry, looked up): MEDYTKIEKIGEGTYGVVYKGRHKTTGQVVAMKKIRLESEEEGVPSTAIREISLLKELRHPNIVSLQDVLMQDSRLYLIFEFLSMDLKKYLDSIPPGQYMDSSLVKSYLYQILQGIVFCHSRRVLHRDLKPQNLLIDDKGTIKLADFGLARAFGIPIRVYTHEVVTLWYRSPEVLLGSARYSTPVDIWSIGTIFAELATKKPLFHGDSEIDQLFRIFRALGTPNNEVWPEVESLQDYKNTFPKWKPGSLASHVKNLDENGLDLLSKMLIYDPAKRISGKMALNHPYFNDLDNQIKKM
Sequence of von Hippel-Lindau disease tumor suppressor/Cyclin-dependent kinase 1 (Homo sapiens) (P40337 whole entry, looked up): as the sequence (P40337 whole entry, looked up) above
Sequence of Cyclin-dependent kinase 7 (Homo sapiens) (P50613 whole entry): as the sequence (P50613 whole entry, looked up) above
Sequence of von Hippel-Lindau disease tumor suppressor/Cyclin-dependent kinase 8 (Homo sapiens) (P40337 whole entry, looked up): as the sequence (P40337 whole entry, looked up) above
Sequence of von Hippel-Lindau disease tumor suppressor/Cyclin-dependent kinase 8 (Homo sapiens) (P49336 whole entry, looked up): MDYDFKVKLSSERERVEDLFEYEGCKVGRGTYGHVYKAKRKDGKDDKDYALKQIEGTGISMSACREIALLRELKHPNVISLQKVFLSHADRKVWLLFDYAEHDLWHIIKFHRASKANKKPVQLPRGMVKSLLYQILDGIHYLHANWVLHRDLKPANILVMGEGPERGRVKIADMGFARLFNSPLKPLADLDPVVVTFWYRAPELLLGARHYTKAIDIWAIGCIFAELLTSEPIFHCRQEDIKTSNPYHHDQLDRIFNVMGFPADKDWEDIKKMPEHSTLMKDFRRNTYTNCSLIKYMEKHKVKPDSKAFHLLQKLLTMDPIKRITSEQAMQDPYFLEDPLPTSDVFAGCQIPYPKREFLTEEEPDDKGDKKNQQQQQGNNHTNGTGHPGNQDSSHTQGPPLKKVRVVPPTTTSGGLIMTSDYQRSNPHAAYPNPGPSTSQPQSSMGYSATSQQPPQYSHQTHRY
Sequence of von Hippel-Lindau disease tumor suppressor/LON peptidase N-terminal domain and RING finger protein 2 (Homo sapiens) (P40337 whole entry, looked up, the tested form may be a part): as the sequence (P40337 whole entry, looked up) above
Sequence of von Hippel-Lindau disease tumor suppressor/LON peptidase N-terminal domain and RING finger protein 2 (Homo sapiens) (Q1L5Z9 whole entry, looked up, the tested form may be a part): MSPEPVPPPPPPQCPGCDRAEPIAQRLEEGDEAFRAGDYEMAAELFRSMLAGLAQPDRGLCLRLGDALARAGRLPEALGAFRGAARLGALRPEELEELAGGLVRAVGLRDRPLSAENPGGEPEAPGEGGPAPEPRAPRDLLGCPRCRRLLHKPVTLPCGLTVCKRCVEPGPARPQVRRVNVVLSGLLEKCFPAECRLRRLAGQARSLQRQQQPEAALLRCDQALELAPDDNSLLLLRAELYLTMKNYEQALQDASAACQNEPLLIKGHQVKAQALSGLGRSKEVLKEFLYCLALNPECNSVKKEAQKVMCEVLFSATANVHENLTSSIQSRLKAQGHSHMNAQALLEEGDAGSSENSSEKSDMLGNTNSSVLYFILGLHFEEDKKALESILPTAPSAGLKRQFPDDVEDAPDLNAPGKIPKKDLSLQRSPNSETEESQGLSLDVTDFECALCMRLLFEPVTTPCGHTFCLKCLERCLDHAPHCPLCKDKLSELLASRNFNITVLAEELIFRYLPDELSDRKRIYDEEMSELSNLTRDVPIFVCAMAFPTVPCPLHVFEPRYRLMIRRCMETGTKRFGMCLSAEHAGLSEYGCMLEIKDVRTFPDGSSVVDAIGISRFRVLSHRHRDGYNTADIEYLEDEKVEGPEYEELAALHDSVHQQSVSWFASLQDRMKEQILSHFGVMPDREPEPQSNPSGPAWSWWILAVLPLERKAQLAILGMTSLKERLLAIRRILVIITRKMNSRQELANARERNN
Sequence of von Hippel-Lindau disease tumor suppressor/Cyclin-dependent kinase 6 (Homo sapiens) (P40337 whole entry, looked up): as the sequence (P40337 whole entry, looked up) above
Sequence of von Hippel-Lindau disease tumor suppressor/Cyclin-dependent kinase 6 (Homo sapiens) (Q00534 whole entry, looked up): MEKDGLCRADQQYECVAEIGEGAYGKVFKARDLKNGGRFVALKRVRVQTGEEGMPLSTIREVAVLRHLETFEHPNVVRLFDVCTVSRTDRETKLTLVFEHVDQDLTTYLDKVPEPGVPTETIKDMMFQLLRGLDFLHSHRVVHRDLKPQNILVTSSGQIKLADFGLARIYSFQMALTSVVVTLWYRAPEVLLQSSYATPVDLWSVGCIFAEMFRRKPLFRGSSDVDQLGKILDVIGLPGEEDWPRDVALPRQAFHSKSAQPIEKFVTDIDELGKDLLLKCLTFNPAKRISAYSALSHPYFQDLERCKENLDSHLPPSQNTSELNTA
Sequence of von Hippel-Lindau disease tumor suppressor/Cyclin-dependent kinase 9 (Homo sapiens) (P40337 whole entry, looked up): as the sequence (P40337 whole entry, looked up) above
Sequence of von Hippel-Lindau disease tumor suppressor/Cyclin-dependent kinase 9 (Homo sapiens) (P50750 whole entry, looked up): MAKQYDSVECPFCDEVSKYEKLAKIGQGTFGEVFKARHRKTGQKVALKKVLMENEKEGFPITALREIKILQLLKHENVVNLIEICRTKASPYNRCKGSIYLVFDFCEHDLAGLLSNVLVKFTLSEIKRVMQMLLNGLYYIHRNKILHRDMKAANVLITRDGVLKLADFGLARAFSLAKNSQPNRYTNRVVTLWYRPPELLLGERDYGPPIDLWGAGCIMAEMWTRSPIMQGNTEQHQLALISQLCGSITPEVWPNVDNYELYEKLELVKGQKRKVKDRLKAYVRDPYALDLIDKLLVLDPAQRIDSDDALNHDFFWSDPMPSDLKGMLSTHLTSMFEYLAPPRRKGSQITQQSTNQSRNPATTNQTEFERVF
Sequence of von Hippel-Lindau disease tumor suppressor/Cyclin-dependent kinase 4 (Homo sapiens) (P11802 2-303 limits assumed): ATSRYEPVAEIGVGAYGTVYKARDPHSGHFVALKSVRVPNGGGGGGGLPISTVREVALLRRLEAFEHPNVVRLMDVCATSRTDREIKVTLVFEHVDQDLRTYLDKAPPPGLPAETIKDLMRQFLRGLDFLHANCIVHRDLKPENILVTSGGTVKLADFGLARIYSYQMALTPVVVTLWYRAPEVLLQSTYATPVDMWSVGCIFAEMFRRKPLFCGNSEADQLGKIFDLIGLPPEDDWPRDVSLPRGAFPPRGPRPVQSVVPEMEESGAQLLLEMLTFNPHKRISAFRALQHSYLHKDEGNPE
Sequence of von Hippel-Lindau disease tumor suppressor/Cyclin-dependent kinase 4 (Homo sapiens) (P40337 whole entry partner): as the sequence (P40337 whole entry, looked up) above

Structure (SMILES): Cc1ncsc1-c1ccc([C@H](C)NC(=O)[C@@H]2C[C@@H](O)CN2C(=O)[C@@H](NC(=O)CCCC#Cc2ccc(C(=O)Nc3n[nH]c4c3CN(C(=O)N[C@H](CN(C)C)c3ccccc3)C4(C)C)cc2)C(C)(C)C)cc1
- Activity [1]: 95%
- Activity [2]: Tde
- Efficacy [3]: Dose-Dependent Effect
- Activity [4]: Dose-Dependent Effect
- Activity [5]: Dose-Dependent Effect
- Activity [6]: Dose-Dependent Effect
- Activity [7]: inactive
- Activity [8]: inactive
- Activity [9]: inactive
- Activity [10]: inactive
- Activity [11]: inactive
- Activity [12]: inactive
- Activity [13]: inactive
- Activity [14]: Active
- Activity [15]: inactive
- Ratio (Jurkat): 7
- t1/2 [16]: 3.76 h
- Cmax [17]: 17.1 µM
- AUClast [18]: 6.12 µM·h
- clearance [19]: 8.3 mL/min/kg
- t1/2 [20]: 2.82 h
- AUClast [21]: 19.4 µM·h
- CL/F [22]: 8.7 mL/min/kg
